Calls of active or inactive are those of the source. The calls are words filed in the database; no cut-off is given here.
What was measured:
[1] = biological target: T1, Toll-like receptor 9 (Mus musculus) (UniProt Q9EQU3); assay: Antagonist activity at mouse TLR9 expressed in HEK293 cells assessed as inhibition of 5'-CTATCTGTCGTTCTCTGT-3'-induced NF-kappaB activation by SEAP reporter gene assay; format: functional, cell-based
T1 sequence (whole entry): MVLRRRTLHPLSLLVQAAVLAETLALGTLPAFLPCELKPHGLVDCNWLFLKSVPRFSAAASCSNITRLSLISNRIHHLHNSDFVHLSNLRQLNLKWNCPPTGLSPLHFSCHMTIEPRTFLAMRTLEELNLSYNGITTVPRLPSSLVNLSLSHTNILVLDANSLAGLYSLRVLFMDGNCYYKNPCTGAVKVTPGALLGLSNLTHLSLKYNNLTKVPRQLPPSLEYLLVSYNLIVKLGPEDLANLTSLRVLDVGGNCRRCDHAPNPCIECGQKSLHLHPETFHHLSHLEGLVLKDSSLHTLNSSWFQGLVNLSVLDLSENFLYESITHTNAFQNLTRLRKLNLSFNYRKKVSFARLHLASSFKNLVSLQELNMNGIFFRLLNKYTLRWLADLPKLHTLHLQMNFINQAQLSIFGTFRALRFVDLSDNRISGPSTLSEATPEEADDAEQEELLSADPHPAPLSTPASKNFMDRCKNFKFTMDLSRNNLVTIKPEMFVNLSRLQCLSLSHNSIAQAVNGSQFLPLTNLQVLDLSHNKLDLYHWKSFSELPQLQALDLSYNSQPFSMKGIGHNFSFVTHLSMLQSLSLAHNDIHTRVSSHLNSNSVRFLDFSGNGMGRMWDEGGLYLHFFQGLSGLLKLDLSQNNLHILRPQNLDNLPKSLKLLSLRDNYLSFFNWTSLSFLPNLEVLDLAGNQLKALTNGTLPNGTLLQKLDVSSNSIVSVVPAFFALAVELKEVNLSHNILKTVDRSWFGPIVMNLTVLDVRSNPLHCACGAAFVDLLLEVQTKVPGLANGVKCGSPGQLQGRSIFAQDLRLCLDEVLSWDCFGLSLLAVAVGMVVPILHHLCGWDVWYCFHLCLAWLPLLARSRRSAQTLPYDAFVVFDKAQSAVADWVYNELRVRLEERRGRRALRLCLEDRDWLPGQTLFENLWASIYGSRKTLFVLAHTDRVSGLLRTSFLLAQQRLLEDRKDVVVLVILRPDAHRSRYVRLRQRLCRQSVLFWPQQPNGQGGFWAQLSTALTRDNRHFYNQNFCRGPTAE
Method in brief: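 Mouse TLR9-HEK293 cells were transfected with a SEAP reporter for 6 h. They were then stimulated for 18 h with agonist (0.25 or 0.5 µg/mL) plus increasing antagonist concentrations or set agonist:antagonist ratios. Quanti-Blue read-out, reported as % NF-κB activity with agonist alone as 100%.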

[2] = biological target: T1, Toll-like receptor 9 (Mus musculus); assay: Agonist activity at mouse TLR9 expressed in HEK293 cells assessed as activation of NF-kappaB at 10 ug/mL by SEAP reporter gene assay; format: functional, cell-based
Method in brief: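 HEK293 cells stably expressing mouse TLR9 were transiently transfected with a SEAP reporter for 6 h. Compounds were added at 10 µg/mL for 18 h. SEAP was read with Quanti-Blue substrate and expressed as fold change in NF-κB activity.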

[3] = biological target: T2, Toll-like receptor 9 (Homo sapiens) (UniProt Q9NR96); assay: Antagonist activity at TLR9 in human PBMC assessed as inhibition of 5'-TCTGTCRTTCT-X-TCTTRCTGTCT-5'-induced NF-kappaB activation at 40 ug/mL treated 1 hr before induction measured after 2 hrs; format: functional
T2 sequence (whole entry): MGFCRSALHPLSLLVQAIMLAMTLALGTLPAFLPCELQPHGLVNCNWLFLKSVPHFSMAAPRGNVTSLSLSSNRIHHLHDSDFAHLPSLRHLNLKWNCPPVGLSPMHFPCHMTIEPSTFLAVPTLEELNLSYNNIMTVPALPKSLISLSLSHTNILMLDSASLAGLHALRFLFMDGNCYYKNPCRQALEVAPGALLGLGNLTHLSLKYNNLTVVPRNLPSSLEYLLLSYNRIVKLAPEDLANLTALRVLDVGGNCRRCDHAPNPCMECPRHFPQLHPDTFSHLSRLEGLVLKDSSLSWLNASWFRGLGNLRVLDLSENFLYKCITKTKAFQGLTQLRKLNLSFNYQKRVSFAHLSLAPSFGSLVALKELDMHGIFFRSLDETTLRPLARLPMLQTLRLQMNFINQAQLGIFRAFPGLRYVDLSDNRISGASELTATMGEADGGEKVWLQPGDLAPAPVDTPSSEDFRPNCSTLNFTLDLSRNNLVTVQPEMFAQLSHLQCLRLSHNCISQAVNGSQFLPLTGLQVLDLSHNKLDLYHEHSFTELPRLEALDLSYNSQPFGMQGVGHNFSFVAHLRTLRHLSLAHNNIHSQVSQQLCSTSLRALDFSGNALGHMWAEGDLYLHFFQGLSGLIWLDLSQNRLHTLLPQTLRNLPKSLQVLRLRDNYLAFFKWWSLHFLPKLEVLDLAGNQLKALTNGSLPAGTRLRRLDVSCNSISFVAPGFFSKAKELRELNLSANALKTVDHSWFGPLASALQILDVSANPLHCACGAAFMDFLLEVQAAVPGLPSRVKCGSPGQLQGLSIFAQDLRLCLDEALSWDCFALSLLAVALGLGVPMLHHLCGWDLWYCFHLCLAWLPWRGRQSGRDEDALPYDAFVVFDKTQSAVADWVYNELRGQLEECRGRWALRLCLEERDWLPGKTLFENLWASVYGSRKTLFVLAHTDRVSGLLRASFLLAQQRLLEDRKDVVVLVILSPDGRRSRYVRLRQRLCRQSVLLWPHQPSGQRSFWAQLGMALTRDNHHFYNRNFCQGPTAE
Method in brief: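 Human PBMCs plated at 1×10^7 cells/well were preincubated with antagonist at the indicated concentrations for 1 h. TLR9 or TLR7/8 agonist was then added for 2 h. Nuclear extracts were analysed for NF-κB by EMSA. One representative donor of three.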

PBMC [4] = assay: (§1) Induction of IP10 secretion in human PBMC; format: functional, cell-based
Method in brief: (§2)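 Human PBMCs (5×10^6/mL; 1×10^6 per well) were cultured 24 h with TLR9 agonist 5 µg/mL or TLR7/8 agonist 100 µg/mL, alone or with antagonist at 1:4. Compounds were dissolved in PBS. Supernatant cytokines were measured by Luminex human 25-plex bead assay. One representative donor of six.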

PBMC [5] = assay: Induction of MIP1beta secretion in human PBMC; format: functional, cell-based; method in brief: as §2
PBMC [6] = assay: Induction of MCP1 secretion in human PBMC; format: functional, cell-based; method in brief: as §2
PBMC [7] = assay: Induction of IL6 secretion in human PBMC; format: functional, cell-based; method in brief: as §2
PBMC [8] = assay: Induction of IFNalpha secretion in human PBMC; format: functional, cell-based; method in brief: as §2
PBMC [9] = assay: Induction of TNFalpha secretion in human PBMC; format: functional, cell-based; method in brief: as §2
PBMC [10] = assay: Induction of IL12 secretion in human PBMC; format: functional, cell-based; method in brief: as §2
PBMC [11] = assay: Induction of IFN-gamma secretion in human PBMC; format: functional, cell-based; method in brief: as §2
PBMC [12] = assay: as §1; format: functional, cell-based; method in brief: as §2; remark: listed apart in the source
PBMC [13] = assay: Induction of MIG secretion in human PBMC; format: functional, cell-based; method in brief: as §2
PBMC [14] = assay: Inhibition of 5'-TCTGTCRTTCT-X-TCTTRCTGTCT-5'-induced cytokines secretion in human PBMC at 1:5 agonist to drug ratio; format: functional, cell-based
Method in brief: (§3)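 Human PBMCs isolated from healthy volunteer blood by Ficoll gradient, cultured at 1×10^6/200 μL in supplemented RPMI 1640 with 10% heat-inactivated FBS. Treated for 24 h with agonist and/or antagonist dissolved in PBS; TLR9 agonist at 5 μg/mL, TLR7/8 agonist at 100 μg/mL. Supernatant cytokines/chemokines by Luminex human 25-plex bead assay; unstimulated cells as control.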

PBMC [15] = assay: Inhibition of 5'-UGCUGUUCUG-X-GUCUUGUCGU-5'-induced cytokines secretion in human PBMC at 1:5 agonist to drug ratio; format: functional, cell-based; method in brief: as §3
PBMC [16] = assay: Inhibition of 5'-TCTGTCRTTCT-X-TCTTRCTGTCT-5'-induced chemokines secretion in human PBMC at 1:5 agonist to drug ratio; format: functional, cell-based; method in brief: as §3
PBMC [17] = assay: Inhibition of 5'-UGCUGUUCUG-X-GUCUUGUCGU-5'-induced chemokines secretion in human PBMC at 1:5 agonist to drug ratio; format: functional, cell-based; method in brief: as §3
PBMC [18] = assay: Inhibition of 5'-TCTGTCRTTCT-X-TCTTRCTGTCT-5'-induced human PBMC proliferation treated 72 hrs before induction; format: functional, cell-based
[19] = biological target: Toll-like receptor 7 (Homo sapiens) (UniProt Q9NYK1); assay: Antagonist activity at TLR7/8 in human PBMC assessed as inhibition of 5'-UGCUGUUCUG-X-GUCUUGUCGU-5'-induced NF-kappaB activation in human PBMC at 400 ug/mL treated 1 hr before induction measured after 2 hrs
[20] = biological target: Toll-like receptor 7 (Homo sapiens) (UniProt Q9NYK1); assay: Agonist activity at TLR7/8 in human PBMC assessed as NF-kappaB activation at 100 ug/mL

Toll-like receptor 7 (Homo sapiens), sequence (Q9NYK1 whole entry, looked up): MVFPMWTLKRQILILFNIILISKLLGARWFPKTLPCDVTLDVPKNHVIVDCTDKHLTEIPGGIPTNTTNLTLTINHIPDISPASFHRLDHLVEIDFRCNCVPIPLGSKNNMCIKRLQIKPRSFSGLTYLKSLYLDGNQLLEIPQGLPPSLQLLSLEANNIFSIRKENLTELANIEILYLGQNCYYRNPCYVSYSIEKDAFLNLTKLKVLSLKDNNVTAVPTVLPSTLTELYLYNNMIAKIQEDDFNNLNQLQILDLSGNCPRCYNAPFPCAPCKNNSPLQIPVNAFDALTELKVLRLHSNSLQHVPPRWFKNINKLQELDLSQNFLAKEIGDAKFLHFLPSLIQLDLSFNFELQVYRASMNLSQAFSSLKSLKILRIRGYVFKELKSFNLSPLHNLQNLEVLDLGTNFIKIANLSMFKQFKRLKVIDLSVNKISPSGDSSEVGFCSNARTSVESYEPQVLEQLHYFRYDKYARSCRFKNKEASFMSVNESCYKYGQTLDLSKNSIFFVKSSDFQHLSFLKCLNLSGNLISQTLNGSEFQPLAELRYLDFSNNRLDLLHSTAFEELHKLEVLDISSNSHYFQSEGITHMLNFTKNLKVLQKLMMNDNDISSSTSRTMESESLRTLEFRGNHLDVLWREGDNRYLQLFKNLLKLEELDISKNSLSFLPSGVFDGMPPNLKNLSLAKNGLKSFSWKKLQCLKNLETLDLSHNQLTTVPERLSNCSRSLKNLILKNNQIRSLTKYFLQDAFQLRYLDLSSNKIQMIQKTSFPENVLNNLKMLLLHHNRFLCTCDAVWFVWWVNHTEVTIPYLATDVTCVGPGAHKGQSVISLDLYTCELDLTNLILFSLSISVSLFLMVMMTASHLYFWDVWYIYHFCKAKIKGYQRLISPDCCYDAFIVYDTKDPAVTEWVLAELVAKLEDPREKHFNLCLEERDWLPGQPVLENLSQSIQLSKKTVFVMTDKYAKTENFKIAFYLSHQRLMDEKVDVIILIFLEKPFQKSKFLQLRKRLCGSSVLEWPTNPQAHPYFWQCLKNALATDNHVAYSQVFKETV

Compound | Activity [1] | Activity [2] | Activity [3] | Activity (PBMC [4]) | Activity (PBMC [5]) | Activity (PBMC [6]) | Activity (PBMC [7]) | Activity (PBMC [8]) | Activity (PBMC [9]) | Activity (PBMC [10]) | Activity (PBMC [11]) | Activity (PBMC [12]) | Activity (PBMC [13]) | Activity (PBMC [14]) | Activity (PBMC [15]) | Activity (PBMC [16]) | Activity (PBMC [17]) | Activity (PBMC [18]) | Activity [19] | Activity [20]
CO[C@@H]1[C@H](OP(=O)(S)OC[C@H]2O[C@@H](n3ccc(N)nc3=O)C[C@@H]2OP(=O)(S)OC[C@H]2O[C@@H](n3ccc4c(=O)[nH]c(N)nc43)C[C@@H]2OP(=O)(S)OC[C@H]2O[C@@H](n3cc(C)c(=O)[nH]c3=O)C[C@@H]2OP(=O)(S)OC[C@H]2O[C@@H](n3cc(C)c(=O)[nH]c3=O)C[C@@H]2OP(=O)(S)OC[C@H]2O[C@@H](n3ccc(N)nc3=O)C[C@@H]2OP(=O)(S)OC[C@H]2O[C@@H](n3cc(C)c(=O)[nH]c3=O)C[C@@H]2OP(=O)(S)OC[C@H]2O[C@@H](n3ccc(N)nc3=O)C[C@@H]2OP(=O)(S)OC[C@H]2O[C@@H](n3cc(C)c(=O)[nH]c3=O)C[C@@H]2OP(=O)(S)OC[C@H]2O[C@@H](n3cnc4c(=O)[nH]c(N)nc43)C[C@@H]2OP(=O)(S)OC[C@H]2O[C@@H](n3cc(C)c(=O)[nH]c3=O)C[C@@H]2O)[C@@H](COP(=O)(S)O[C@H]2[C@@H](OC)[C@H](n3cnc4c(=O)[nH]c(N)nc43)O[C@@H]2COP(=O)(S)O[C@H]2C[C@H](n3cc(C)c(=O)[nH]c3=O)O[C@@H]2COP(=O)(S)O[C@H]2C[C@H](n3ccc(N)nc3=O)O[C@@H]2COP(=O)(S)O[C@H]2C[C@H](n3cc(C)c(=O)[nH]c3=O)O[C@@H]2COP(=O)(S)O[C@H]2C[C@H](n3cnc4c(N)ncnc43)O[C@@H]2COP(=O)(S)O[C@H]2C[C@H](n3cc(C)c(=O)[nH]c3=O)O[C@@H]2COP(=O)(S)O[C@@H]2[C@H](O)[C@@H](n3ccc(N)nc3=O)O[C@H]2CO)O[C@H]1n1ccc(=O)[nH]c1=O (stereo not given in full) | Active | inactive | Active | inactive | inactive | inactive | inactive | inactive | inactive | inactive | inactive | inactive | inactive | Active | Active | Active | Active | Active | Active | –
Nc1ccn([C@@H]2O[C@H](COP(=O)(S)O[C@H]3[C@@H](O)[C@H](n4ccc(=O)[nH]c4=O)O[C@@H]3COP(=O)(S)O[C@H]3[C@@H](O)[C@H](n4ccc(=O)[nH]c4=O)O[C@@H]3COP(=O)(S)O[C@H]3[C@@H](O)[C@H](n4ccc5c(=O)[nH]c(N)nc54)O[C@@H]3COP(=O)(S)O[C@H]3[C@@H](O)[C@H](n4ccc(=O)[nH]c4=O)O[C@@H]3COP(=O)(S)O[C@H]3[C@@H](O)[C@H](n4ccc(N)nc4=O)O[C@@H]3COP(=O)(S)O[C@H]3[C@@H](O)[C@H](n4ccc5c(=O)[nH]c(N)nc54)O[C@@H]3COP(=O)(S)O[C@H]3[C@@H](O)[C@H](n4ccc(=O)[nH]c4=O)O[C@@H]3CO)[C@@H](OP(=O)(S)OC[C@H]3O[C@@H](n4ccc(=O)[nH]c4=O)[C@H](O)[C@@H]3OP(=O)(S)OC[C@H]3O[C@@H](n4ccc5c(=O)[nH]c(N)nc54)[C@H](O)[C@@H]3OP(=O)(S)OCC(O)COP(=O)(S)O[C@H]3[C@@H](O)[C@H](n4ccc5c(=O)[nH]c(N)nc54)O[C@@H]3COP(=O)(S)O[C@H]3[C@@H](O)[C@H](n4ccc(=O)[nH]c4=O)O[C@@H]3COP(=O)(S)O[C@H]3[C@@H](O)[C@H](n4ccc(N)nc4=O)O[C@@H]3COP(=O)(S)O[C@H]3[C@@H](O)[C@H](n4ccc(=O)[nH]c4=O)O[C@@H]3COP(=O)(S)O[C@H]3[C@@H](O)[C@H](n4ccc(=O)[nH]c4=O)O[C@@H]3COP(=O)(S)O[C@H]3[C@@H](O)[C@H](n4ccc5c(=O)[nH]c(N)nc54)O[C@@H]3COP(=O)(S)O[C@H]3[C@@H](O)[C@H](n4ccc(=O)[nH]c4=O)O[C@@H]3COP(=O)(S)O[C@H]3[C@@H](O)[C@H](n4ccc(N)nc4=O)O[C@@H]3COP(=O)(S)O[C@H]3[C@@H](O)[C@H](n4ccc5c(=O)[nH]c(N)nc54)O[C@@H]3COP(=O)(S)O[C@H]3[C@@H](O)[C@H](n4ccc(=O)[nH]c4=O)O[C@@H]3CO)[C@H]2O)c(=O)n1 (stereo not given in full) | – | – | – | Active | Active | Active | Active | Active | Active | Active | Active | Active | Active | – | – | – | – | – | – | Active
